Results: ChEMBL document CHEMBL2163267, “Novel N-linked aminopiperidine inhibitors of bacterial topoisomerase type II with reduced pK(a): antibacterial agents with an improved safety profile” (J Med Chem, 2012)
≈ marks a conversion by molar mass, not a printed value.

Legend:
[1] = Oral bioavailability in Wistar Han rat at 10 mg/kg; type: ADME, organism-based; details: in vivo
Summary of the method: (§1)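 Bioavailability from a 10 mg/kg oral dose, by gavage in rats (groups of three) or orally in male beagle dogs (n = 3). Plasma sampled serially over time (dogs 0 to 24 h). Levels measured by LC-MS/MS and referenced to iv dosing. Parameters from non-compartmental analysis.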

[2] = Fraction unbound in human plasma at 10 uM by equilibrium dialysis method; type: ADME, cell-free
Summary of the method: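 Equilibrium dialysis. Compound at 10 μM in the plasma (donor) chamber against phosphate buffer, rotated at 37 °C for 16 h. Drug in the plasma and buffer samples quantified by LC-MS/MS after methanol protein precipitation with internal standard. Standard curve 10 nM to 10 μM.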

[3] = test system: Staphylococcus aureus; assay: Antibacterial activity against hospital acquired methicillin-resistant Staphylococcus aureus ARC 1692 after 18 to 24 hrs by CLSI broth microdilution method; type: functional
Summary of the method: (§2)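 CLSI broth microdilution in Mueller Hinton Broth 2. Inocula prepared from blood agar plates grown at 35 °C for 18–24 h. Compound in DMSO, 2% DMSO final, 11 doubling dilutions from 64 to 0.06 μg/mL. Plates read at 620 nm.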

[4] = test system: Staphylococcus aureus; assay: Antibacterial activity against vancomycin-resistant Staphylococcus aureus ARC 3186 after 18 to 24 hrs by CLSI broth microdilution method; type: functional; summary of the method: as §2
[5] = test system: Canis familiaris; assay: Volume of distribution in Beagle dog at 10 mg/kg, iv administered as infusion and po; type: ADME, organism-based, Canis lupus familiaris; set-up: dose 10 mg/kg, route oral; details: in vivo
Summary of the method: (§3)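 Single iv dose (3 mg/kg bolus, or 10 mg/kg infusion, per line). Rats in groups of three, bolus via cannulated jugular vein. Male beagle dogs (n = 3), iv as 15 min infusion, sampled 0 to 24 h. Serial whole-blood samples taken at time intervals. Plasma levels measured by LC-MS/MS. Parameters estimated by non-compartmental analysis.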

[6] = Half life in Wistar Han rat at 10 mg/kg, iv administered as infusion and po; type: ADME, organism-based; set-up: dose 10 mg/kg, route oral; details: in vivo
[7] = test system: Staphylococcus aureus; assay: Antibacterial activity against methicillin-susceptible Staphylococcus aureus after 18 to 24 hrs by CLSI broth microdilution method; type: functional
[8] = test system: Mus musculus; assay: AUC (infinity) in CD1 mouse infected with methicillin-resistant Staphylococcus aureus ARC 1692 at 40 mg/kg/day, ip; type: ADME, organism-based, Plasma; set-up: dose 40 mg/kg/day, time infinity, route intraperitoneal; details: in vivo
[9] = test system: Streptococcus pneumoniae; assay: Antibacterial activity against penicillin-susceptible Streptococcus pneumoniae D39 after 18 to 24 hrs by CLSI broth microdilution method; type: functional
[10] = test system: Rattus norvegicus; assay: Volume of distribution in Wistar Han rat at 10 mg/kg, iv administered as infusion and po; type: ADME, organism-based; set-up: dose 10 mg/kg, route oral; details: in vivo; summary of the method: as §3
[11] = Intrinsic clearance in Beagle dog hepatocytes measured per 10^6 cells; type: ADME, cell-based, Canis lupus familiaris, Hepatocyte; details: read-out: CLH
[12] = Intrinsic clearance in Wistar Han rat hepatocytes measured per 10^6 cells; type: ADME, cell-based, Hepatocyte; details: read-out: CLH
[13] = Intrinsic clearance in human hepatocytes measured per 10^6 cells; type: ADME, cell-based, Hepatocyte; details: read-out: CLH
[14] = test system: Pseudomonas aeruginosa; assay: Antibacterial activity against Pseudomonas aeruginosa PAO1 after 18 to 24 hrs by CLSI broth microdilution method; type: functional
[15] = biological target: T1, Voltage-gated inwardly rectifying potassium channel KCNH2 (Homo sapiens, UniProt Q12809); assay: Inhibition of human ERG by Ionworks assay
T1 sequence (Q12809 whole entry): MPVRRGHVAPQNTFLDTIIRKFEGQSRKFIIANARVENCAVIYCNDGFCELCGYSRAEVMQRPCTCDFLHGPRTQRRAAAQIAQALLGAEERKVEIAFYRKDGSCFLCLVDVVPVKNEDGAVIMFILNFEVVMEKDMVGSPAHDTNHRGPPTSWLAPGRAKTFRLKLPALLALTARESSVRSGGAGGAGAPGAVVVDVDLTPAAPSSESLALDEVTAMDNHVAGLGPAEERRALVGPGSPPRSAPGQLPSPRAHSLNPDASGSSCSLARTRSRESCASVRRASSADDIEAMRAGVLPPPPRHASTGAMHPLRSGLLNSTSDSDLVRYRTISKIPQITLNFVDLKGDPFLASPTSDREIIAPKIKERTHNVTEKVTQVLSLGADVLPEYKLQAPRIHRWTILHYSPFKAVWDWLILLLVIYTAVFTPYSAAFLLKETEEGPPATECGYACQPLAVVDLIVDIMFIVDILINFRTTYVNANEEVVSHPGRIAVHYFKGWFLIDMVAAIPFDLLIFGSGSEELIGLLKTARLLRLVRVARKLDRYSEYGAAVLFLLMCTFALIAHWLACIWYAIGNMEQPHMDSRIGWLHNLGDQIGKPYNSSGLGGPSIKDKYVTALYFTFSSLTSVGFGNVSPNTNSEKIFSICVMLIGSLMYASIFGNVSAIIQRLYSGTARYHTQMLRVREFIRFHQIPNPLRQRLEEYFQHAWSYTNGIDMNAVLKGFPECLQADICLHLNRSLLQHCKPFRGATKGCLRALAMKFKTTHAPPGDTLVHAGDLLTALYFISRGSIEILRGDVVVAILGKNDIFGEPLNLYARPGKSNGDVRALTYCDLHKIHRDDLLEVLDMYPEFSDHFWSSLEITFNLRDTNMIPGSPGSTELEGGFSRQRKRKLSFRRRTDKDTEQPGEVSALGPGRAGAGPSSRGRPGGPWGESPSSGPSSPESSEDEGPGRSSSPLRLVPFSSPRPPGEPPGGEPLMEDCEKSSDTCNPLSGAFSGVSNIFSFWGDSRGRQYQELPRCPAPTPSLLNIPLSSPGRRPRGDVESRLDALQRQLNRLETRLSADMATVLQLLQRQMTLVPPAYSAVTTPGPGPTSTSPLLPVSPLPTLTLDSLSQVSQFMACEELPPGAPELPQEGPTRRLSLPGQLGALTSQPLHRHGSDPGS

[16] = test system: Staphylococcus aureus; assay: Antibacterial activity against methicillin-resistant Staphylococcus aureus ARC 1692 in ABT-treated CD1 mouse neutropenic thigh infection model assessed as reduction in log10 CFU per gram of thigh at 20 mg/kg/day, ip qd starting 2 hrs post-infection measured after 24 hrs; type: functional; details: route intraperitoneal
[17] = Dissociation constant, pKa of the compound by pH metric assay; type: physicochemical
Summary of the method: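 pH-metric titration on an automated titrator, run in triplicate. Accuracy about 0.02 log units.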

[18] = AUC in Beagle dog at 10 mg/kg, iv administered as infusion; type: ADME, organism-based, Canis lupus familiaris; set-up: dose 10 mg/kg, route intravenous; details: plasma; summary of the method: as §3
[19] = test system: Cavia porcellus; assay: Cardiotoxicity in iv dosed guinea pig assessed as change in MAPD90 at 67 uM total plasma concentration; type: toxicity, organism-based; details: in vivo
Summary of the method: (§4)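 Male guinea pigs anaesthetized with Nembutal, tracheotomized and mechanically ventilated. Compound given iv in two 17 min infusion periods with cardiac pacing. Monophasic action potential recorded continuously and MAPD90 taken. Blood drawn at each dose level for plasma concentration. Vehicle controls run in separate cohorts; n = 6.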

[20] = test system: Mus musculus; assay: AUC (infinity) in CD1 mouse infected with methicillin-resistant Staphylococcus aureus ARC 1692 at 60 mg/kg/day, ip; type: ADME, organism-based, Plasma; set-up: dose 60 mg/kg/day, time infinity, route intraperitoneal; details: in vivo
[21] = test system: Staphylococcus aureus; assay: Antibacterial activity against community acquired methicillin-resistant Staphylococcus aureus ARC 3189 after 18 to 24 hrs by CLSI broth microdilution method; type: functional; summary of the method: as §2
[22] = biological target: T1, Voltage-gated inwardly rectifying potassium channel KCNH2; assay: Displacement of [3H]-astemizole from human ERG expressed in HEK293 cells after 60 mins by liquid scintillation counter; type: cell-based
[23] = Inhibition of Escherichia coli DNA topoisomerase 4 subunit ParC/DNA topoisomerase 4 subunit ParE ATPase activity after 24 hrs by malachite green staining-based colorimetric assay
[24] = test system: Staphylococcus aureus; assay: Antibacterial activity against methicillin-resistant Staphylococcus aureus ARC 1692 in ABT-treated CD1 mouse neutropenic thigh infection model assessed as reduction in log10 CFU per gram of thigh at 40 mg/kg/day, ip qd starting 2 hrs post-infection measured after 24 hrs; type: functional; details: route intraperitoneal
[25] = Oral bioavailability in Beagle dog at 10 mg/kg; type: ADME, organism-based, Canis lupus familiaris; details: in vivo; summary of the method: as §1
[26] = test system: Escherichia coli; assay: Antibacterial activity against Escherichia coli W3110 after 18 to 24 hrs by CLSI broth microdilution method; type: functional
[27] = test system: Staphylococcus aureus; assay: Antibacterial activity against methicillin-resistant Staphylococcus aureus ARC 1692 in ABT-treated CD1 mouse neutropenic thigh infection model assessed as reduction in log10 CFU per gram of thigh at 60 mg/kg/day, ip qd starting 2 hrs post-infection measured after 24 hrs; type: functional; details: route intraperitoneal
[28] = AUC in Wistar Han rat at 10 mg/kg, iv administered as infusion; type: ADME, organism-based; set-up: dose 10 mg/kg, route intravenous; details: plasma; summary of the method: as §3
[29] = Half life in Beagle dog at 10 mg/kg, iv administered as infusion and po; type: ADME, organism-based, Canis lupus familiaris; set-up: dose 10 mg/kg, route oral; details: in vivo
[30] = Octanol-phosphate buffer partition coefficient, log D of the compound at pH 7.4 by shake flask method; type: physicochemical
Summary of the method: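 Shake-flask partition between n-octanol and 10 mM phosphate buffer at pH 7.4. Shaken 1 h at 1200 rpm to reach equilibrium. Phases analysed by LC/UV, with MS for mass confirmation.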

[31] = test system: Staphylococcus aureus; assay: Antibacterial activity against linezolid-resistant Staphylococcus aureus ARC 3583 after 18 to 24 hrs by CLSI broth microdilution method; type: functional; summary of the method: as §2
[32] = test system: Mus musculus; assay: AUC (infinity) in CD1 mouse infected with methicillin-resistant Staphylococcus aureus ARC 1692 at 20 mg/kg/day, ip; type: ADME, organism-based, Plasma; set-up: dose 20 mg/kg/day, time infinity, route intraperitoneal; details: in vivo
[33] = test system: Mus musculus; assay: AUC (infinity) in CD1 mouse infected with methicillin-resistant Staphylococcus aureus ARC 1692 at 80 mg/kg/day, ip; type: ADME, organism-based, Plasma; set-up: dose 80 mg/kg/day, time infinity, route intraperitoneal; details: in vivo
[34] = test system: Staphylococcus aureus; assay: Antibacterial activity against methicillin-resistant Staphylococcus aureus ARC 1692 in ABT-treated CD1 mouse neutropenic thigh infection model assessed as reduction in log10 CFU per gram of thigh at 80 mg/kg/day, ip qd starting 2 hrs post-infection measured after 24 hrs; type: functional; details: route intraperitoneal
[35] = Clearance in Beagle dog at 3 mg/kg, iv administered as bolus dose and 10 mg/kg, po; type: ADME, organism-based, Canis lupus familiaris; details: in vivo
[36] = Half life in Beagle dog at 3 mg/kg, iv administered as bolus dose and 10 mg/kg, po; type: ADME, organism-based, Canis lupus familiaris; details: in vivo
[37] = Volume of distribution in Beagle dog at 3 mg/kg, iv administered as bolus dose and 10 mg/kg, po; type: ADME, organism-based, Canis lupus familiaris; details: in vivo
[38] = Clearance in Wistar Han rat at 3 mg/kg, iv administered as bolus dose and 10 mg/kg, po; type: ADME, organism-based; details: in vivo; summary of the method: as §3
[39] = AUC in Wistar Han rat at 3 mg/kg, iv administered as bolus dose; type: ADME, organism-based; set-up: dose 3 mg/kg, route intravenous; details: plasma; summary of the method: as §3
[40] = AUC in Beagle dog at 3 mg/kg, iv administered as bolus dose; type: ADME, organism-based, Canis lupus familiaris; set-up: dose 3 mg/kg, route intravenous; details: plasma
[41] = test system: Cavia porcellus; assay: Cardiotoxicity in iv dosed guinea pig assessed as MAPD90 prolongation at 16 uM free plasma concentration; type: toxicity, organism-based; details: in vivo; summary of the method: as §4
[42] = Half life in Wistar Han rat at 3 mg/kg, iv administered as bolus dose and 10 mg/kg, po; type: ADME, organism-based; details: in vivo; summary of the method: as §3
[43] = Volume of distribution in Wistar Han rat at 3 mg/kg, iv administered as bolus dose and 10 mg/kg, po; type: ADME, organism-based; details: in vivo; summary of the method: as §3

Structure (SMILES)	bioavailability [1] [%]	fraction unbound at 10 µM [2]	MIC [3] [µg/mL]	MIC [4] [µg/mL]	Vd [5] [L/kg]	MIC [7] [µg/mL]	AUC [8] [µg/h/mL]	MIC [9] [µg/mL]	Vd [10] [L/kg]	hepatocyte CLint [11] [µL/min/1e6 cells]	hepatocyte CLint [12] [µL/min/1e6 cells]	hepatocyte CLint [13] [µL/min/1e6 cells]	MIC [14] [µg/mL]	IC50 [15] [nM]	pKa [17]	AUC [18] [ng·h/mL]	MIC [21] [µg/mL]	IC50 [23] [nM]	MIC [26] [µg/mL]	logD [30]	also measured
N#Cc1ccc2ccc(=O)n(CCN3CC[C@H](NCc4cc5c(cn4)OCCO5)[C@H](F)C3)c2c1	18	0.25	0.125 (≈ 0.27 µM)	0.015 (≈ 0.0324 µM)	1.5	0.06 (≈ 0.129 µM)	37	0.13 (≈ 0.28 µM)	3	4.5	13	5.2	> 8	233000	7.03	27000	0.06 (≈ 0.129 µM)	48	4 (≈ 8.63 µM)	0.96	half-life [6]: 0.9 h; log10cfu [16]: 0.1; Activity [19]: Non-toxic; AUC [20]: 53 µg/h/mL; IC50 [22]: > 200000 nM; log10cfu [24]: 1; bioavailability [25]: 60%; log10cfu [27]: 1.5; AUC [28]: 3100 ng·h/mL; half-life [29]: 3.4 h; MIC [31]: 0.125 µg/mL (≈ 0.27 µM); AUC [32]: 18 µg/h/mL
C[C@H]1COc2c(N3CCN(C)CC3)c(F)cc3c(=O)c(C(=O)O)cn1c23.C[C@H]1COc2c(N3CCN(C)CC3)c(F)cc3c(=O)c(C(=O)O)cn1c23.O [LEVOFLOXACIN]			0.125	16			4										8				AUC [33]: 11 µg/h/mL; log10cfu [24]: 0.3; MIC [31]: > 16 µg/mL; log10cfu [34]: 1.4
N#Cc1ccc2ccc(=O)n(CCN3CCC(NCc4cc5c(cn4)OCCO5)CC3)c2c1	31	0.28				0.03 (≈ 0.0673 µM)		0.08 (≈ 0.18 µM)		1.8	42		> 8	44000	8.27			3.2	0.5 (≈ 1.12 µM)	0.68	clearance [35]: 18 mL/min/kg; half-life [36]: 8.4 h; Vd [37]: 8 L/kg; clearance [38]: 127 mL/min/kg; AUC [39]: 370 ng·h/mL; IC50 [22]: 39000 nM; AUC [40]: 2600 ng·h/mL; Activity [41]: > 10%; bioavailability [25]: 72%; half-life [42]: 3 h; Vd [43]: 21 L/kg
N#Cc1ccc2ccc(=O)n(CCN3CC[C@@H](NCc4ccc5c(n4)NC(=O)CO5)[C@@H](F)C3)c2c1		0.2			1.7	0.06 (≈ 0.126 µM)		0.25 (≈ 0.525 µM)	3	8.6	14	2	8 (≈ 16.8 µM)		7.28	25000		11	1 (≈ 2.1 µM)	0.66	AUC [28]: 2500 ng·h/mL; half-life [29]: 5.4 h
COc1ccc2ncc(=O)n(CCN3CCC(NCc4ccc5c(n4)NC(=O)CO5)CC3)c2c1		0.26				0.03 (≈ 0.0646 µM)		0.08 (≈ 0.172 µM)		< 1	26		1 (≈ 2.15 µM)		8.42			2.2	0.13 (≈ 0.28 µM)	0.6	clearance [35]: 8.5 mL/min/kg; Vd [37]: 2 L/kg; clearance [38]: 252 mL/min/kg; AUC [39]: 190 ng·h/mL; AUC [40]: 6800 ng·h/mL; Vd [43]: 23 L/kg
